Assay results as given in ChEMBL document CHEMBL1121665, “Synthesis and antiallergy activity of 4-oxo-4H-pyrido[1,2-a]thieno[2,3-d]pyrimidines” (1981).
Active and inactive are the calls of the source. The rule behind the calls is not given here.

What was measured:
[1] = tested on: Rattus norvegicus; assay: Compound was tested for antiallergic activity in the rat passive cutaneous anaphylaxis at dose 1 mg/kg after po; format: functional
Procedure, shortened: (§1)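 Rats were immunized with ovalbumin 1 mg im plus about 10^10 Bordetella pertussis organisms (as pertussis vaccine) ip. Drug was suspended in 1% gum tragacanth/saline and given orally or ip 10–15 min before iv challenge with ovalbumin 1 mg plus 0.25% Evans blue. Wheal diameter was read 30 min later; n=5 per group; Student's t test.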

[2] = tested on: Rattus norvegicus; assay: Antiallergic activity in the rat passive cutaneous anaphylaxis at dose 5 mg/kg after ip; format: functional; conditions: route intraperitoneal; procedure, shortened: as §1
[3] = tested on: Rattus norvegicus; assay: Compound was tested for antiallergic activity in the rat passive cutaneous anaphylaxis at dose 5 mg/kg after po; format: functional; procedure, shortened: as §1
[4] = tested on: Rattus norvegicus; assay: Compound was tested for antiallergic activity in the rat passive cutaneous anaphylaxis at dose 5 mg/kg after po; No significant activity; format: functional, organism-based; set-up: dose 5 mg/kg; procedure, shortened: as §1
[5] = tested on: Rattus norvegicus; assay: Compound was tested for antiallergic activity in the rat passive cutaneous anaphylaxis, after peroral administration; format: functional; conditions: po, read-out: ID50 (the source's name); procedure, shortened: as §1
[6] = tested on: Rattus norvegicus; assay: Compound was tested for antiallergic activity in the rat passive cutaneous anaphylaxis, after intravenous administration; format: functional; conditions: read-out: ID50 (the source's name)
Procedure, shortened: (§2)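 Ovalbumin/pertussis-immunized rat antiserum was titrated intradermally on the back 48 h before challenge. Compound was given iv, dissolved directly in the challenge solution (ovalbumin 1 mg in 1 mL saline, 0.25% Evans blue), with slight molar excess NaHCO3 if needed. Wheal diameter was measured 30 min later. Percent inhibition was taken at the highest antiserum level versus control, corrected for the extrapolated base value; groups of five.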

[7] = tested on: Rattus norvegicus; assay: Compound was tested for antiallergic activity in the rat passive cutaneous anaphylaxis at dose 0.1 mg/kg after intravenous administration; format: functional; procedure, shortened: as §2
[8] = tested on: Rattus norvegicus; assay: Compound was tested for antiallergic activity in the rat passive cutaneous anaphylaxis at dose 0.5 mg/kg after po; format: functional; procedure, shortened: as §1
[9] = tested on: Rattus norvegicus; assay: Compound was tested for antiallergic activity in the rat passive cutaneous anaphylaxis at dose 5 mg/kg after ip; No significant activity; format: functional, organism-based; set-up: dose 5 mg/kg; procedure, shortened: as §1
[10] = tested on: Rattus norvegicus; assay: Compound was tested for antiallergic activity in the rat passive cutaneous anaphylaxis at dose 1-2 mg/kg after iv administration; Inactive; format: functional, organism-based

Row | SMILES | inhibition in vivo at 5 mg/kg [2] [%] | inhibition [4] | also measured
1 | CCCc1cc2c(=O)n3cc(C(=O)O)ccc3nc2s1 | 68 | – | inhibition in vivo at 1 mg/kg [1]: 18%
2 | CC(C)c1cc2c(=O)n3cc(C(=O)O)ccc3nc2s1 | 100 | – | –
3 | O=C(O)c1ccc2nc3sc(-c4ccccc4)cc3c(=O)n2c1 | 17 | – | inhibition in vivo at 5 mg/kg [3]: 17%
4 | CC(C)c1cc2c(=O)n3cc(C(=O)Nc4nn[nH]n4)ccc3nc2s1 | 30 | – | –
5 | Cc1cc2c(=O)n3cc(C(=O)O)ccc3nc2s1 | 100 | – | inhibition in vivo at 5 mg/kg [3]: 62%
6 | CCc1cc2c(=O)n3cc(C#N)ccc3nc2s1 | 13 | No significant activity | –
7 | O=C1c2ccccc2S(=O)(=O)c2cc(-c3nn[nH]n3)ccc21 [DOXANTRAZOLE] | – | – | ED50 [5]: 5 mg/kg; ED50 [6]: 1.5 mg/kg
8 | O=c1c2cc(-c3ccccc3)sc2nc2ccc(-c3nnn[nH]3)cn12 | 84 | No significant activity | –
9 | CC(C)c1cc2c(=O)n3cc(C(N)=O)ccc3nc2s1 | 100 | – | –
10 | Cc1cc2c(=O)n3cc(C#N)ccc3nc2s1 | 88 | – | inhibition in vivo at 5 mg/kg [3]: 100%
11 | Cc1cc2c(=O)n3cc(-c4nnn[nH]4)ccc3nc2s1 | 100 | No significant activity | –
12 | CCc1cc2c(=O)n3cc(C(=O)O)ccc3nc2s1 | 100 | – | inhibition in vivo at 0.1 mg/kg [7]: 33%; inhibition in vivo at 0.5 mg/kg [8]: 69%
13 | CCc1cc2c(=O)n3cc(C(=O)Nc4nn[nH]n4)ccc3nc2s1 | 62 | No significant activity | –
14 | CCc1cc2c(=O)n3cc(-c4nnn[nH]4)ccc3nc2s1 | 97 | – | inhibition in vivo at 0.1 mg/kg [7]: 56%; inhibition in vivo at 0.5 mg/kg [8]: 38%
15 | CCc1cc2c(=O)n3cc(C(=O)OC)ccc3nc2s1 | 100 | – | inhibition in vivo at 5 mg/kg [3]: 75%
16 | CCCCc1cc2c(=O)n3cc(C(=O)Nc4nn[nH]n4)ccc3nc2s1 | 18 | – | –
17 | Cc1sc2nc3ccc(C#N)cn3c(=O)c2c1C | 14 | – | –

Row | SMILES | inhibition in vivo at 5 mg/kg [2] [%] | inhibition [4] | also measured
18 | CCCCc1cc2c(=O)n3cc(C(=O)O)ccc3nc2s1 | 52 | – | –
19 | CCCc1cc2c(=O)n3cc(-c4nnn[nH]4)ccc3nc2s1 | 100 | – | inhibition in vivo at 5 mg/kg [3]: 67%
20 | CC(C)c1cc2c(=O)n3cc(-c4nnn[nH]4)ccc3nc2s1 | 28 | – | –
21 | Cc1sc2nc3ccc(C(=O)O)cn3c(=O)c2c1C | 28 | No significant activity | –
22 | Cc1cc2c(=O)n3cc(C(N)=O)ccc3nc2s1 | 100 | – | inhibition in vivo at 5 mg/kg [3]: 38%
23 | CCc1cc2c(=O)n3cc(C(N)=O)ccc3nc2s1 | 46 | No significant activity | –
24 | O=C(Nc1nn[nH]n1)c1ccc2nc3sc(-c4ccccc4)cc3c(=O)n2c1 | 17 | No significant activity | –
25 | CCOC(=O)c1sc2nc3ccc(C(=O)OC)cn3c(=O)c2c1C | – | – | inhibition [9]: No significant activity
26 | CCCCc1cc2c(=O)n3cc(-c4nnn[nH]4)ccc3nc2s1 | 26 | – | –
27 | COC(=O)c1ccc2nc3scc(C)c3c(=O)n2c1 | 23 | – | –
28 | O=C(O)c1cc(=O)c2c(OCC(O)COc3cccc4oc(C(=O)O)cc(=O)c34)cccc2o1 | – | – | ID50 [10]: inactive
29 | CCOC(=O)c1ccc2nc3sc(C(C)C)cc3c(=O)n2c1 | 63 | – | –
30 | Cc1sc2nc3ccc(-c4nnn[nH]4)cn3c(=O)c2c1C | 30 | – | inhibition in vivo at 5 mg/kg [3]: 21%
31 | Cc1cc2c(=O)n3cc(C(=O)Nc4nn[nH]n4)ccc3nc2s1 | 25 | No significant activity | –
32 | Cc1sc2nc3ccc(C(=O)Nc4nn[nH]n4)cn3c(=O)c2c1C | 94 | No significant activity | –
33 | CCCCc1cc2c(=O)n3cc(C(N)=O)ccc3nc2s1 | 25 | No significant activity | –
